According to paper PMC4449380 (Advances in Therapy, 2015):
Like-named read-outs stand apart in the source and are kept apart here. One block for each molecule: values may come before it.

Tests used:
[1] = assay type: in vivo, healthy Japanese males
Summary of the method: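 Open-label add-on study in 12 males: luseogliflozin 5 mg Day 1, pioglitazone 30 mg Days 2–7, both Day 8, dosed before breakfast. Blood was drawn pre-dose and 0.25–24 h on Days 1, 7 and 8. LC–MS/MS measured luseogliflozin (0.05–100 ng/mL) and pioglitazone with M-III/M-IV (10–2000 ng/mL). […] GMR with 90% CI was by ANOVA with treatment fixed and subject random.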

CYP2E1 = conditions: in vitro; ref Taisho Pharmaceutical Co., Ltd., data on file; cited from earlier work
OATP1B1 = conditions: in vitro; ref Taisho Pharmaceutical Co., Ltd., data on file; cited from earlier work
CYP2C9 = conditions: in vitro; ref Taisho Pharmaceutical Co., Ltd., data on file; cited from earlier work
[2] = tested on: organic cation transporter 2; conditions: in vitro; ref Taisho Pharmaceutical Co., Ltd., data on file; cited from earlier work
CYP3A4 = conditions: in vitro; ref Taisho Pharmaceutical Co., Ltd., data on file; cited from earlier work
[3] = 24-h cumulative urinary glucose excretion; assay type: in vivo, healthy Japanese males; conditions: luseogliflozin in combination with an OAD
Summary of the method: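 Healthy males, 12 per study. Pooled urine was collected for 24 h pre-dose and 0–24 h post-dose, and urine glucose was measured. Glimepiride arm: randomized three-way crossover of single doses (luseogliflozin 5 mg, glimepiride 1 mg, or both) before breakfast, with ≥7-day washout. Metformin arm: same design with 250 mg under fasting. Voglibose arm: add-on design, urine collected Days 1, 7 and 8.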

[4] = ref Taisho Pharmaceutical Co., Ltd., data on file; cited from earlier work
OAT1 = conditions: in vitro; ref Taisho Pharmaceutical Co., Ltd., data on file; cited from earlier work
[5] = cited from earlier work
[6] = tested on: breast cancer resistance protein; conditions: in vitro; ref Taisho Pharmaceutical Co., Ltd., data on file; cited from earlier work
[7] = assay type: in vivo, healthy Japanese males; conditions: co-administered with miglitol
Summary of the method: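 Randomized open-label crossover in 12 males using six sequences with ≥7-day washout. Single oral doses of luseogliflozin 5 mg, miglitol 50 mg, or both were given before breakfast while hospitalized. Venous blood was drawn pre-dose and 0.25–24 h post-dose. Plasma luseogliflozin was measured by LC–MS/MS (0.05–100 ng/mL). Cmax was derived non-compartmentally. GMR with 90% CI, combination vs alone, used ANOVA with treatment, sequence and timing fixed and subject random.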

CYP2D6 = conditions: in vitro; ref Taisho Pharmaceutical Co., Ltd., data on file; cited from earlier work
CYP2B6 = conditions: in vitro; ref Taisho Pharmaceutical Co., Ltd., data on file; cited from earlier work
OAT3 = conditions: in vitro; ref Taisho Pharmaceutical Co., Ltd., data on file; cited from earlier work
Safety assessments = assay type: in vivo, healthy Japanese males
Summary of the method: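 Safety was monitored across six single-site studies of 12 healthy males aged 20–39 years, hospitalized during dosing. Adverse events were recorded by nature and frequency, including changes in laboratory values, vital signs and 12-lead ECG. Investigators judged hypoglycemia from symptoms or blood glucose.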

P-glycoprotein = conditions: in vitro; ref Taisho Pharmaceutical Co., Ltd., data on file; cited from earlier work
CYP2A6 = conditions: in vitro; ref Taisho Pharmaceutical Co., Ltd., data on file; cited from earlier work
CYP1A2 = conditions: in vitro; ref Taisho Pharmaceutical Co., Ltd., data on file; cited from earlier work
CYP2C8 = conditions: in vitro; ref Taisho Pharmaceutical Co., Ltd., data on file; cited from earlier work

decrease in C max and AUC0–24h of pioglitazone ([1]; co-administration with luseogliflozin): about 10%
SMILES: CCc1ccc(CCOc2ccc(CC3SC(=O)NC3=O)cc2)nc1 (racemic) [Pioglitazone, (±)-5(-)[p(-)[2-(5-ethyl-2-pyridyl)ethoxy]benzyl]-2,4-thiazolidinedione, reference compound]

change in C max of luseogliflozin ([1]; co-administered with pioglitazone): about 15%
change in C max of luseogliflozin [7]: about 15%
SMILES: CCOc1ccc(Cc2cc([C@@H]3S[C@H](CO)[C@@H](O)[C@H](O)[C@H]3O)c(OC)cc2C)cc1 [Luseogliflozin, (1S)-1,5-Anhydro-1-[5-(4-ethoxybenzyl)-2-methoxy-4-methylphenyl]-1-thio-D-glucitol]
IC50 (CYP2E1): > 100 µM
IC50 (OATP1B1): > 100 µM
IC50 (CYP2C9): > 100 µM
IC50 [2]: > 100 µM
IC50 (CYP3A4): > 100 µM
UGE compared with luseogliflozin alone [3]: slightly reduced
enzymes involved in the metabolism [4]: cytochrome P450 (CYP) isoforms 3A4/5, 4A11, 4F2, and 4F3B, and UDP-glucuronosyltransferase 1A1
IC50 (OAT1): > 100 µM
incidence of hypoglycemia ([5]; in combination with a sulfonylurea, over 52 weeks): 10.7%
hemoglobin A1c and fasting plasma glucose ([5]; in combination with other classes of OADs for 52 weeks): significantly reduced
rate of adverse drug reactions ([5]; in combination with other classes of OADs, 52 weeks): 12.4–25.4%
incidence of hypoglycemia ([5]; in combination with other classes of OADs): 0.9–3.4%
IC50 [6]: > 100 µM
IC50 (CYP2D6): > 100 µM
IC50 (CYP2B6): > 100 µM
IC50 (OAT3): > 100 µM
serious adverse events or adverse events requiring treatment discontinuation (Safety assessments; all six studies, luseogliflozin alone or with OADs): no serious adverse events
changes in laboratory tests, vital signs, or electrocardiography (Safety assessments; all studies): no clinically relevant changes
hypoglycemia (Safety assessments; any of the studies): no episodes of hypoglycemia
adverse events (Safety assessments; luseogliflozin administered alone or in combination with the other OADs): no adverse events
adverse events (Safety assessments; luseogliflozin in combination with glimepiride, mild in severity): One adverse event (white blood cell urine positive) occurred in one subject
adverse events (Safety assessments; luseogliflozin in combination with metformin (nausea; nausea and headache), mild in severity): three events occurred in two subjects
IC50 (P-glycoprotein): > 100 µM
IC50 (CYP2A6): > 100 µM
IC50 (CYP1A2): > 100 µM
IC50 (CYP2C8): > 100 µM
